In the library only some 3.1% were active in any assay of this set; here they are far more common.
NadD block = inhibitors of S. aureus NadD, primary screen, biochemical, colorimetric, uHTS; Nicotinate-nucleotide adenylyltransferase NadD (Staphylococcus aureus N315); purified NadD enzyme, colorimetric absorbance read-out; inhibition, % at 20 µM; hit rate 0.78% among 360,000; AID 602399, 2012; in the data active = inhibition above about 26%
CTSL1 counter = Fasciola hepatica cathepsin L1 inhibitors, primary screen, counter-screen for PFM18AAP inhibitor project, biochemical, QFRET, fluorogenic peptide substrate; inhibition, % at 5.96 µM; recombinant F. hepatica cathepsin L1, Z-Leu-Arg-MCA fluorescence; AID 1906, 2009; hit rate 0.49% among 300,000;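 active = inhibition above the mean of all tested compounds plus 3 SD, set per screening campaign, cut at about 17% in these data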;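 also: 0% = plate median of test compound wells and 100% = 1 µM Z-Phe-Ala-diazomethylketone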
HCV core dimer = inhibitors of HCV core protein dimerization, primary screen, biochemical, TR-FRET, high-throughput | hit rate 0.33% among 300,000 | TR-FRET GST/Flag-core106 dimerization, 1536-well | inhibition, % at 5 µM;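 active = inhibition above the mean of all tested compounds plus 3 SD, set per screening campaign, cut at about 45% in these data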
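Material: GST/Flag-tagged HCV core106 proteins. Incubation: 4 h, 22.5 °C incubation. Read-out basis: inhibition (%) from 671 over 617 nm ratio. Measured by: TR-FRET, excitation 340 nm, emission 617 and 671 nm.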
Myeloid diff MLP = induction of myeloid progenitor differentiation, primary screen, cell-based, flow cytometry, MLPCN library. ER-HoxA9 myeloid progenitors, lysozyme-GFP differentiation. calls only at 10 µM. hit rate 1% among 360,000. AID 624256, 2012;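 active = normalized GFP-positive differentiation at or above the plate's own cutoff, the solvent-only control mean plus 3 SD; inconclusive = no clear call, values can overlap the other calls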;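 also: cells exposed to compound for four days before flow analysis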
PP5 primary = PP5 phosphatase inhibitors, primary screen, biochemical, fluorescence; Serine/threonine-protein phosphatase 5 (Homo sapiens), P53041; purified PP5c, OMFP substrate fluorescence; inhibition, % at 6.7 µM; hit rate 0.18% among 320,000;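 active = inhibition above the campaign's mean inhibition across all tested compounds plus 3 SD, cut at about 9.5% in these data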;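 also: 0% = DMSO only and 100% = 100 µM cantharidin control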
Target sequence (P53041 whole entry, looked up): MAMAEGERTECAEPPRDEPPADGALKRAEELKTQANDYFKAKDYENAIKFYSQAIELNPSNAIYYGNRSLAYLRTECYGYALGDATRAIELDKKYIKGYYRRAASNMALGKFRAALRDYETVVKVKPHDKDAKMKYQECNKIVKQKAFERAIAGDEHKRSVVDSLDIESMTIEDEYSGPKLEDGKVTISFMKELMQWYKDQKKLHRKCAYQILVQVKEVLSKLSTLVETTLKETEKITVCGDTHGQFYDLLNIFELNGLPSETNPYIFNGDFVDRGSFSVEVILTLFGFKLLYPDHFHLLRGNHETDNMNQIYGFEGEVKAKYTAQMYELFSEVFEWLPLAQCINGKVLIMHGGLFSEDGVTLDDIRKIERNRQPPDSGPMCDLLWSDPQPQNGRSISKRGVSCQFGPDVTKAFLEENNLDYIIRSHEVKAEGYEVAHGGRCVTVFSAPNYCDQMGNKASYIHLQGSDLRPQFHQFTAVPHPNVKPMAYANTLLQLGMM
PP1 counter = PP1-alpha phosphatase inhibitors, primary screen, counter-screen for PP5 inhibitor project, biochemical, fluorescence, OMFP substrate, single point | Serine/threonine-protein phosphatase PP1-alpha catalytic subunit (Homo sapiens), P62136 | purified PP1alpha | inhibition, % at 6.7 µM | hit rate 0.9% among 320,000 | AID 2235, 2010;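 active = inhibition above the mean inhibition of all tested compounds plus 3 SD, computed separately for each screening campaign, cut at about 15% in these data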
An asterisk follows results filed as active; i = inactive; ? = inconclusive; . = no result shown; + = active, no number.

SMILES | NadD block | CTSL1 counter | HCV core dimer | Myeloid diff MLP | PP5 primary | PP1 counter
O=C(Cc1ccc(Cl)cc1Cl)NC1CCCCCC1 | -3 | 1 | -3 | + | 1 | 0
Cc1cc(OCC(=O)Nc2ccccc2C(N)=O)c2c(C)cc(=O)oc2c1 | 3 | 0 | 5 | i | 3 | -10
C/C(=N\Nc1nc(-c2cc(C)ccc2C)cs1)c1cc2ccccc2oc1=O | 4 | -2 | 57* | i | 3 | 7
Nc1ccccc1NC1CCCCC1 | -5 | . | . | + | . | .
CN(C)c1ccc(/C=C(\NC(=O)c2ccccc2)C(=O)NCCN2CCOCC2)cc1 | -5 | 4 | -9 | i | 1 | 10
COCCN=C1OC(=O)N2C(=O)C3=C4[C@@H](C[C@H]5C(=O)N(c6ccccc6)C(=O)[C@H]5[C@H]4[C@@]12Cc1ccccc1)[C@H]1C(=O)N(c2ccccc2)C(=O)[C@H]1[C@H]3C | 7 | 18* | -6 | i | 3 | 3
O=C(NCCc1ccc(Cl)cc1)c1cnc2n(c1=O)CCS2 | -2 | -4 | 2 | i | 2 | 3
CSc1ccccc1C(=O)NCc1ccc(F)cc1 | -4 | 32* | 4 | i | -3 | -5
COc1ccc(Nc2nc(-c3sc(N)nc3C)cs2)cc1 | 17 | 3 | 2 | i | 3 | -3
COc1ccc(N2CCN(C(=O)c3ccc4c(c3)NC(=O)C(CSCc3c(F)cccc3Cl)N4)CC2)cc1 (stereo not given) | . | 1 | 67* | . | 1 | 25*
CSc1nc(SCC(=O)NC(c2ccccc2)c2ccccc2)c2c3c(sc2n1)CN(C)CC3 | 16 | 1 | 11 | i | 3 | 16*
COc1cc(NCc2ccccc2)c2ncn(C(C)C)c2c1 | 2 | . | . | i | 3 | -2
CCC(CN(C)C)Oc1cc(NCc2ccccc2)c2ncn(C(C)C)c2c1 (stereo not given) | -5 | . | . | + | . | .
O=Cc1c[nH]c2ccc(OCc3ccccc3)cc12 | -8 | . | . | i | 3 | -2
CCOC(=O)C1C(=O)C=C(/C=C/c2ccc(N(C)C)cc2)CC1c1ccccc1 (stereo not given) | 10 | 5 | 16 | + | 3 | -8
O=Cc1c[nH]c2ccc(C(=O)c3ccccc3)cc12 | 2 | 18* | -11 | i | -11 | 1
N#Cc1nc(-c2ccccc2)oc1NCCCn1ccnc1 | 0 | 3 | -2 | i | 0 | -1
Cc1cccc(N2CCN(C(=O)c3ccc4c(c3)NC(=O)C(CSCc3ccc(F)cc3)N4)CC2C)c1 (stereo not given) | . | 2 | 64* | . | 0 | 19*
COc1ccc(-c2noc(CCC(=O)Nc3cccnc3)n2)cc1 | -2 | -1 | -15 | + | 1 | 0
CSc1ccccc1NC(=O)C(C)N(C)CC(=O)N1CCN(Cc2ccccc2)CC1 (stereo not given) | -2 | . | . | i | . | .
Cc1cnc(C(=O)Nc2ccc(C)c(S(=O)(=O)N3CCCCCC3)c2)cn1 | 1 | . | . | i | . | .
COCCCN1C(=O)C(O)=C(C(=O)c2ccc(C)o2)C1c1cccc(Br)c1 (stereo not given) | 6 | -3 | 11 | i | 2 | 18*
CC(C)CN(C(=O)COC(=O)CCC(=O)c1ccc(Cl)cc1)c1c(N)n(Cc2ccccc2)c(=O)[nH]c1=O | 10 | -31 | 0 | i | 1 | 2
Cc1ccc(CNS(=O)(=O)c2ccc(F)c(F)c2)n1C | 4 | 24* | -20 | i | -1 | -2
O=[N+]([O-])c1ccc(N/N=C/c2c[nH]c3ccccc23)c(S(=O)(=O)Nc2ccc(Cl)cc2)c1 | 16 | 3 | 12 | + | 1 | 1
SMILES | NadD block | CTSL1 counter | HCV core dimer | Myeloid diff MLP | PP5 primary | PP1 counter
Cc1ccc(C(=O)CSc2cc(C)[nH]c(=O)n2)cc1 | 15 | -4 | 64* | i | 2 | 4
O=Cc1ccc(Cl)c(Cl)c1 | 2 | . | . | i | 2 | -9
FC(F)(F)c1cccc(-c2nnc(-c3ccccc3)c(N3CCOCC3)n2)c1 | -8 | 17* | -1 | i | 5 | -2
C=CCOc1ccc(/C=C/C(=O)OCC(=O)Nc2c(C)n(C)n(-c3ccccc3)c2=O)cc1 | 2 | -5 | -4 | i | 0 | -4
NC(=S)N=Nc1ccc(NN=C(N)N)cc1 | 19 | 46* | -20 | i | 2 | 1
CC(C)C[C@H]1CNC(=O)C(=O)N1C[C@@H]1CCCN1C[C@H](Cc1ccc(O)cc1)N1C[C@H](Cc2ccccc2)N(CC2CCCCC2)C(=O)C1=O | 28 | . | . | i | . | .
Cc1cc(NC(=O)COc2ccccc2C)ccc1NC(=O)c1cccs1 | -4 | -1 | 7 | . | 2 | -3
C#CCOCCOCCOCCNc1nc(N2CCN(C(=O)CCCCCCCCCCNC(=O)[C@H](CCCCN)n3cc(C)nn3)CC2)nc(N2CCN(C(=O)CCCCCCCCCCNC(=O)[C@@H]([C@H](C)O)n3cc(C)nn3)CC2)n1 | 10 | 4 | -2 | i | 1 | 7
CN(C)c1ccc(C(=N)Cc2ccc3ccccc3n2)cc1 | 11 | . | . | + | . | .
Cc1ccc(C(=O)OCC(=O)Nc2cc(C(C)(C)C)no2)c(C)c1 | 2 | . | . | i | 5 | 4
CC1(C)CC2CC(C)(CN2C(=O)COC(=O)CNC(=O)c2ccc(Cl)c(Cl)c2)C1 (stereo not given) | 2 | 27* | 3 | i | 1 | 1
Cc1c(C(=O)NCc2ccc3c(c2)OCCO3)sc(=O)n1Cc1ccccc1C(F)(F)F | -2 | . | . | + | . | .
Cc1cc(C(C)(C)C)ccc1OCCCCN1CCCC1 | -10 | -5 | -9 | i | 3 | -1
O=C1CC2CC1C(C(=O)O)C2C(=O)O (stereo not given) | 2 | . | . | i | . | .
O=c1cc(Nc2cccc(Br)c2)[nH]c(=O)[nH]1 | -1 | -9 | 5 | i | 3 | 5
CCc1cc2cc3c(cc2nc1SCC(=O)Nc1cc(C)on1)OCO3 | -3 | 3 | 111* | i | 2 | 2
CCCCc1ccc(NC(=O)Nc2cnccn2)cc1 | 9 | 2 | -1 | + | 3 | 0
Cc1ccc(Cl)cc1N1CCN(S(=O)(=O)c2ccc3[nH]c(=O)ccc3c2)CC1 | 9 | -2 | 20 | i | -1 | 15
COc1cc2c(cc1OC)CN(c1ccc(C(N)=O)cc1[N+](=O)[O-])CC2 | 0 | -1 | -1 | i | 0 | 2
COCCn1c(-c2ccc(SC)cc2)nc2c1c(=O)[nH]c(=O)n2CC(C)C | -3 | 0 | 6 | i | -1 | 0
C[C@@H]1CN([C@H](C)CO)C(=O)c2cc(C#CC3CC3)cnc2O[C@H]1CN(C)S(C)(=O)=O | 5 | . | . | i | . | .
Cc1c(C(=O)NCc2cccc(C(F)(F)F)c2)sc(=O)n1Cc1ccc(S(=O)(=O)N(C)C)cc1 | -2 | . | . | i | . | .

Bioassay records as filed in PubChem.
